hIAP inh = blocks human intestinal alkaline phosphatase; P09923; purified IAP, CDP-Star luminescence, 30 min; inhibition, % at 10 µM; 330,000 tested, 0.12% active;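 active = inhibition reaching a set limit with compound at 10 µM in the primary screen, cut at about 35% in these data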;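 note: plate controls were DMSO wells with enzyme for no effect and no-enzyme buffer wells for full effect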
Target sequence (P09923 whole entry, looked up): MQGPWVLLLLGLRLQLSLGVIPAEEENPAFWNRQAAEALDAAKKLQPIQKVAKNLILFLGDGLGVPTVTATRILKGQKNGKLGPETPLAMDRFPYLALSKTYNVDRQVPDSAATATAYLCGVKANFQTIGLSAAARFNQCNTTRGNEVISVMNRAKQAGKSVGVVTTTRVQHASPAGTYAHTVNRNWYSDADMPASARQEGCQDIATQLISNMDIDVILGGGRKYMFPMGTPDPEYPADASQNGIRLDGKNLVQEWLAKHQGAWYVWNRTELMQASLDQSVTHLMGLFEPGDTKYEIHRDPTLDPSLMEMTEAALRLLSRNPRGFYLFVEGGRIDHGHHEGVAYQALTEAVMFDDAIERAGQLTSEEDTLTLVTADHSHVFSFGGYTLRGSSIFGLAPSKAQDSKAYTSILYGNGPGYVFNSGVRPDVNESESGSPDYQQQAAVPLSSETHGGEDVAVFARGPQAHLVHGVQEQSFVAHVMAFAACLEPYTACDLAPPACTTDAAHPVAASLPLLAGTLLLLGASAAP
hIAP act = human IAP activation; P09923; purified human IAP, CDP-Star luminescence, 30 min; hits give high values; 1 = vehicle-only enzyme, 0 = enzyme-free background; activation factor at 10 µM; 330,000 tested, 0.16% active;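 active = activation factor of the enzyme at least 2-fold when tested at 20 µM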
bIAP act = intestinal alkaline phosphatase (bovine) activation; purified bovine IAP, CDP-star luminescence, 30 min; hits give high values; fold of DMSO-control signal, blank-subtracted; activation factor at 20 µM; 200,000 tested, 0.17% active; AID 1016;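 active = activation factor of 2 or more at 20 µM, a signal rise over negative controls twice the positive control's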
mIAP act = increases mouse intestinal alkaline phosphatase activity; 330,000 tested, 0.24% active; muIAP, CDP-Star luminescence, 30 min; hits give high values; 1 = vehicle-only enzyme signal, 0 = enzyme-free wells; AID 2805; activation factor at 10 µM;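 active = activation factor of at least 2 at 20 µM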
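Assay system: mouse IAP enzyme / Compound: DMSO-dissolved test compounds / Timing: 30 min, room temperature / Measured by: luminescence from enzymatic CDP-Star hydrolysis / Control set: DMSO-only wells, enzyme-free buffer wells as negative control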
mIAP block = blocks mouse intestinal alkaline phosphatase. purified mouse IAP, CDP-Star luminescence, 30 min. inhibition, % at 10 µM. 330,000 tested, 0.2% active. AID 2806;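 active = inhibition of at least 40% at 10 µM in the primary screen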;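 note: plate controls were DMSO with enzyme for no effect and no enzyme wells for full effect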
bIAP inh = intestinal alkaline phosphatase (bovine) inhibition | purified bovine IAP, CDP-star luminescence, 30 min | inhibition, % at 20 µM | 190,000 tested, under 10 active;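 active = over 50% inhibition of intestinal alkaline phosphatase at 20 µM in the single-dose screen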
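Assay system: bovine IAP enzyme; medium: DEA buffer 100 mM, pH 9.8, with MgCl2 1.0 mM, ZnCl2 0.02 mM; doses: 20 µM single dose; incubation: enzyme reaction for 30 min at room temperature; detection: CDP-star luminescence signal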
The depositor's hits bear a star; i = inactive; . = no result shown. This is a sample that favours compounds with a hit; in the whole collection about 0.79% have one here.

SMILES	hIAP inh	hIAP act	bIAP act	mIAP act	mIAP block	bIAP inh
O=C(Nc1cccc(C(F)(F)F)c1)NC1CCN(S(=O)(=O)c2ccc(F)cc2)CC1	7	0.93	0.9	2.3*	-134	12
O=C(NCCCN1CCCC1=O)C(=O)NCC1OCCCN1S(=O)(=O)c1cc(F)ccc1F (stereo unspecified)	10	0.91	.	1	-3	.
C[C@H](CO)N1C[C@H](C)[C@H](CN(C)Cc2ccccc2)Oc2ccc(NC(=O)Nc3ccc(F)cc3)cc2C1=O	-4	1	.	2.2*	-120	.
COc1ccc(C(=O)N/C(=C\c2ccco2)C(=O)NCCCn2ccnc2)cc1	6	0.94	0.9	0.92	8	5
O=C(c1ccco1)N1CCN(Cc2csc(-c3ccccc3Cl)n2)CC1	14	0.86	.	1	-1	.
CCC(C)N(C(=O)Cn1nnc2ccccc21)C(C(=O)Nc1ccc(F)cc1)c1cccc(OC)c1 (stereo unspecified)	-16	1.2	1.3	2.3*	-131	-30
CC1(C)C2CCC1(CS(=O)(=O)NCc1ccc(S(N)(=O)=O)cc1)C(=O)C2 (stereo unspecified)	-2	1	.	0.97	3	.
CCOC(=O)C1=C(COC(=O)Cc2c(F)cccc2Cl)NC(=O)NC1C (stereo unspecified)	19	0.81	.	1.1	-8	.
COc1ccc(-n2cc(CNCCc3ncc(C)[nH]3)c(-c3ccccc3Cl)n2)cc1	-33	1.3	2.4*	1.1	-8	-141
Cc1cccc(NC(=S)NC(NC(=O)c2ccco2)C(Cl)(Cl)Cl)c1 (stereo unspecified)	-2	1	0.8	2*	-104	19
COc1ccc(S(=O)(=O)N2CCCC(C(=O)NCc3ccccc3)C2)cc1 (stereo unspecified)	8	0.92	.	1.1	-6	.
COc1ccccc1NS(=O)(=O)c1cccc(NC(=O)Nc2cccc(Cl)c2)c1	-6	1.1	0.9	2.2*	-124	10
COc1ccccc1CC(=O)NNC(=O)c1ccco1	-10	1.1	.	1.1	-5	.
NC1=NN=C(N2N=C(c3ccccc3)CC2(O)C(F)(F)F)n2ncnc2C1 (stereo unspecified)	-10	1.1	1.4	0.72	28	-41
FC(F)Sc1ccc(NC(=S)NC2CCCCC2)cc1	-11	1.1	0.7	2.2*	-123	26
Cc1ccc(C)c(C(C)NC(=S)NCc2ccc(F)cc2)c1 (stereo unspecified)	8	0.92	.	2.2*	-117	.
CCn1c(SCC(=O)Nc2ccc(C(=O)OC)cc2)nc2cccnc21	4	0.96	1.1	0.98	2	-10
CCCCCC(=O)NC(=S)Nc1ccc(N2CCOCC2)cc1	-4	1	1	0.89	11	1
CCOc1ccccc1NC(=O)CN1CCN(Cc2ccccc2)CC1	2	0.98	.	0.99	1	.
Cc1ccc(N=Cc2c(O)c3ccccc3oc2=O)c(C)c1	14	0.86	.	0.54	46*	.
COc1cccc(NCc2cc3c(C(C)(C)C)nn(-c4ccccc4)c3[nH]c2=O)c1	-3	1	3.8*	1.1	-8	-280
CCN(CC(=O)Nc1ccccc1SC)Cc1nc2ccccc2c(=O)[nH]1	-39	1.4	.	0.97	3	.
COc1ccc(NC(=O)Nc2ccc3c(c2)C(=O)N([C@H](C)CO)C[C@H](C)[C@@H](CN(C)S(=O)(=O)c2ccc(OC)cc2)O3)cc1	2	0.98	.	2.6*	-155	.
CC(C)CCNC(=O)c1ccc2c(SCC(=O)O)c3c(nc2c1)CCCC3	6	0.94	2.4*	0.93	7	-139
Fc1ccc(CNC(=S)Nc2cccc(Cl)c2)cc1	7	0.93	1.2	2.4*	-138	-24
SMILES	hIAP inh	hIAP act	bIAP act	mIAP act	mIAP block	bIAP inh
Cc1cc(C)c(S(=O)(=O)Nc2ccc(O)c(Sc3ncn[nH]3)c2)c(C)c1	7	0.93	1	0.31	69*	2
CC1CCCN1CC#CC(O)(c1ccccc1)c1ccccc1 (stereo unspecified)	-10	1.1	.	1.1	-15	.
COC(=O)c1c(O)cc(C(C)(C)C)n(-c2ccc(F)cc2)c1=O	-14	1.1	1	1.1	-5	4
O=C(CCCc1ccccc1)Nc1ccnn1C1CCN(Cc2ccccn2)CC1	-18	1.2	.	1	-2	.
COc1cc(C(=O)N2CCN(C(=O)CC(C)C)CC2)cc(OC)c1OC	-7	1.1	1	0.6	40*	0
Cc1cccc(NC(=O)CSc2nc3nc(C)cc(C)n3n2)c1	10	0.9	.	0.99	1	.
C[C@H](CO)N1C[C@H](C)[C@@H](CN(C)C(=O)Nc2ccc(C(F)(F)F)cc2)Oc2ccc(NC(=O)Nc3ccccc3)cc2C1=O	-10	1.1	.	2.4*	-143	.
Cc1nnsc1C(=O)N/N=C/c1ccccc1	-26	1.3	5.5*	0.98	2	-450
Cc1cccc(OCC(=O)Nc2ncn[nH]2)c1C	-103	2*	.	1	-2	.
CCOC(=O)c1ccc(N2CCN(c3ccc(F)cc3)CC2)c(NC(=O)Nc2cccc(OC)c2)c1	-15	1.1	0.7	2.8*	-184	33
O=C(N/N=C/c1ccco1)c1cc(-c2ccc(Br)s2)[nH]n1	2	0.98	.	0.84	16	.
CC(C)(C)c1ccc(/C=N/N2C(=O)CSC2=S)cc1	-20	1.2	.	0.8	20	.
O=C(Nc1ccc(F)cc1)Nc1cnccn1	16	0.84	.	0.99	1	.
CC(=O)N1CCOc2ccc(S(=O)(=O)N3C(C)CCCC3C)cc21 (stereo unspecified)	12	0.88	.	0.91	9	.
COc1cc(NC(=O)C2CCN(S(=O)(=O)c3ccc(Cl)cc3)CC2)ccc1-n1cnnn1	-32	1.3	1.2	2.3*	-131	-17
O=C(/C=C/c1ccco1)NC(=S)Nc1cccc([N+](=O)[O-])c1	-6	1.1	1	0.41	60*	-3
CC(C)n1c(NCc2nc3ccccc3n2C)nc2ccccc21	6	0.94	1.7	1.3	-28	-67
COCCNC(=O)CN(Cc1cccs1)C(=O)CCC(=O)Nc1nccs1	2	0.97	0.9	0.92	8	12
CCc1ccc(N=Nc2ccc(O)c3[nH]cnc23)cc1	-33	1.3	.	0.6	40*	.
Cc1cccc(NC(=S)NC2CC3CCCC(C2)N3Cc2cccs2)c1C (stereo unspecified)	-22	1.2	1.3	2.3*	-131	-28
CCCOC(=O)C1=C(C)N(C)C(=O)NC1c1cc2c(cc1Br)OCO2 (stereo unspecified)	10	0.9	.	1	-1	.
COc1ccc(NC(=O)NC2CCCc3ccccc32)c(OC)c1 (stereo unspecified)	-4	1	.	1.1	-13	.
COCCNC(=O)CSc1nnc(-c2ccccc2F)n1Cc1ccccc1	2	0.98	1.3	1	-3	-26
Cc1ccc(NC(=O)CCC(=O)NNC(=S)Nc2ccc(F)cc2)c(C)c1	-70	1.7	.	1	0	.
COc1cccc(C(O)c2nc3ccccc3n2C(C)C)c1 (stereo unspecified)	-14	1.1	2.1*	0.97	3	-105

Screens as filed in PubChem.
